The text below walks through data of ChEMBL document CHEMBL1125037, “Synthesis and antihypertensive activity of 4-(1,2-dihydro-2-oxo-1-pyridyl)-2H-1-benzopyrans and related compounds, new potassium channel activators” (1990).

SMILES strings stand for the structures.

Experiment [1] has as its system Rattus norvegicus. The experiment can be described thus: Dose required to reduce mean blood pressure after 20 hr following (po) administration conscious spontaneously hypertensive rat. The experiment is classed as functional.
Experiment [2] has as its system Rattus norvegicus. The experiment can be described thus: Dose required to reduce blood pressure by 30 mmHg after (po) administration in conscious spontaneously hypertensive rat. The experiment is classed as functional. In outline: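 Conscious male Okamoto-strain SHR (280-330 g, >180 mmHg) were given two to four oral doses beyond the 1 mg/kg screen. Mean arterial pressure was recorded directly via an aortic catheter in unrestrained rats. The ED30, the dose in µg/kg lowering pressure by 30 mmHg, came from linear regression of effect vs log dose.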

Experiment [3] concerns Rattus norvegicus. In words: Dose required to reduce mean blood pressure after 2 hr following (po) administration conscious spontaneously hypertensive rat. The experiment is classed as functional.
Experiment [4] deals with Rattus norvegicus. The experiment can be described thus: Antihypertensive effect after 1 mg/kg (po) administration in conscious spontaneously hypertensive rat (over a time period of 0-210 minutes). The experiment is classed as functional. In outline: (§1)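 Male Okamoto-strain SHR (280-330 g, blood pressure >180 mmHg), conscious and unrestrained, given 1 mg/kg orally as a screening dose. Mean arterial pressure was recorded directly and continuously via an aortic catheter from 1 h before to 3.5 h after dosing. The effect is the mean of the maximum individual changes over 3.5 h; N ≥ 3.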

The nature of experiment [5]: Ratio of ED30(20h) to ED30(2h) was determined. The experiment is classed as functional.
Experiment [6] relates to Rattus norvegicus. In words: Dose required to reduce mean blood pressure was determined after 2 hr following(po) administration in conscious spontaneously hypertensive rat. The experiment is classed as functional.
Experiment [7] relates to Rattus norvegicus. In words: Dose required to reduce mean blood pressure was determined after 20h following(po) administration in conscious spontaneously hypertensive rat. The experiment is classed as functional.
The subject of experiment [8] is Rattus norvegicus. The experiment can be described thus: Antihypertensive effect after 1 mg/kg (po) administration in conscious spontaneously hypertensive rat (over a time period of 0-210 min). The experiment is classed as functional, organism-based. Set-up: dose 1 mg/kg. A digest of the protocol:
as §1

As for `CC1(C)Oc2ccc(C#N)cc2C(n2ccncc2=O)[C@@H]1O` (stereo partly specified), the ED30 in experiment [1] was determined as 1.29 mg/kg; in experiment [2] it was 0.01 mg/kg; in experiment [3], 0.291 mg/kg. Further, in experiment [4], the “Max fall in blood pressure” value worked out at 75 mmHg. Further, the Ratio in experiment [5] was 4.4.
In the case of `CC1(C)C=C(n2cc(N)ccc2=O)c2cc(C#N)ccc2O1`, the figures for the ED30 in experiment [1], in experiment [2] and in experiment [3] were 1.61 mg/kg, 0.206 mg/kg and 0.341 mg/kg, respectively. For the same molecule, the “Max fall in blood pressure” value in experiment [4] came to 94 mmHg. The Ratio in experiment [5] was found to be 4.7.
On the same counts, the results for `CC1(C)C=C(n2ccncc2=O)c2cc(C#N)ccc2O1` are 0.357 mg/kg, 0.022 mg/kg, 0.038 mg/kg, 105 mmHg and 9.4.
For `CC1(C)Oc2ccc(C#N)cc2[C@]2(n3ccccc3=O)O[C@H]12`, the ED30 in experiment [2] came to 0.202 mg/kg. The “Max fall in blood pressure” value in experiment [4] was determined as 69 mmHg.
As to `CC1(C)Oc2ccc(C#N)cc2[C@@H](n2ccccc2=O)[C@@H]1OC=O`, the ED30 in experiment [1] was found to be 0.416 mg/kg; in experiment [2], 0.03 mg/kg; in experiment [3] it was 0.067 mg/kg. Moreover, the “Max fall in blood pressure” value in experiment [4] amounted to 101 mmHg. Besides, the Ratio in experiment [5] is 6.2.
Take `COc1ccn(C2=CC(C)(C)Oc3ccc(C#N)cc32)c(=O)c1`: the ED30 in experiment [2] came out at 0.066 mg/kg. Besides, in experiment [4], the “Max fall in blood pressure” value stood at 113 mmHg.
For `CC1(C)Oc2ccc(C#N)cc2[C@@H](n2ccccc2=O)[C@@H]1O` [EMAKALIM], the ED30 was 0.045 mg/kg in experiment [6], 0.138 mg/kg in experiment [7] and 0.05 mg/kg in experiment [2]. Moreover, the “Max fall in blood pressure” value in experiment [4] is recorded as 108 mmHg. The Ratio in experiment [5] is 3.1.
`CC1(C)Oc2ccc([N+](=O)[O-])cc2[C@]2(n3ccccc3=O)O[C@H]12`: the ED30 in experiment [2] was determined as 0.06 mg/kg. The “Max fall in blood pressure” value in experiment [4] is listed as 118 mmHg.
The like results for `COc1ccn([C@@H]2c3cc(C#N)ccc3OC(C)(C)[C@H]2O)c(=O)c1` were, in that order, 0.197 mg/kg and 73 mmHg.
The like results for `CC1(C)Oc2ccc([N+](=O)[O-])cc2[C@@H](n2ccccc2=O)[C@@H]1OC=O` were, in that order, 0.074 mg/kg and 129 mmHg.
Take `CC1(C)CC(n2ccccc2=O)c2cc(C#N)ccc2O1` (stereo unspecified): in experiment [2], the ED30 was 0.15 mg/kg. Besides, the “Max fall in blood pressure” value in experiment [4] turned out to be 92 mmHg.
Regarding `CC1(C)C=C(n2ccccc2=O)c2cc(Br)ccc2O1`, the figures for the ED30 in experiment [1], in experiment [2] and in experiment [3] were 1.27 mg/kg, 0.11 mg/kg and 0.069 mg/kg, respectively. Further, the “Max fall in blood pressure” value in experiment [4] is listed as 131 mmHg. Moreover, in experiment [5], the Ratio is 18.4.
The like results for `CC(=O)c1ccc2c(c1)C(n1ccccc1=O)=CC(C)(C)O2` were, in that order, 0.546 mg/kg, 0.025 mg/kg, 0.074 mg/kg, 130 mmHg and 7.4.
Take `CC1(C)Oc2ccc([N+](=O)[O-])cc2[C@@H](n2ccccc2=O)[C@@H]1O`: the figures for the ED30 in experiment [6], in experiment [7] and in experiment [2] were 0.035 mg/kg, 0.884 mg/kg and 0.024 mg/kg, respectively. The “Max fall in blood pressure” value in experiment [4] was found to be 113 mmHg. Also, in experiment [5], the Ratio stood at 25.2.
In the case of `COC(=O)c1ccc2c(c1)C(n1ccccc1=O)=CC(C)(C)O2`, the results for the ED30 in experiment [1], in experiment [2] and in experiment [3] were 2.06 mg/kg, 0.202 mg/kg and 0.573 mg/kg, respectively. Further, the “Max fall in blood pressure” value in experiment [4] turned out to be 98 mmHg. The Ratio in experiment [5] was 3.6.
`CC(=O)O[C@H]1[C@H](n2ccccc2=O)c2cc(C#N)ccc2OC1(C)C`: the values for the ED30 in experiment [1], in experiment [2] and in experiment [3] were 0.405 mg/kg, 0.106 mg/kg and 0.112 mg/kg, respectively. Besides, the “Max fall in blood pressure” value in experiment [4] is 89 mmHg. Besides, the Ratio in experiment [5] is 3.6.
In the case of `CCOc1ccn(C2=CC(C)(C)Oc3ccc(C#N)cc32)c(=O)c1`, the ED30 is above 1 mg/kg in experiment [1], 0.017 mg/kg in experiment [2] and 0.137 mg/kg in experiment [3]. Besides, in experiment [4], the “Max fall in blood pressure” value was 136 mmHg. The Ratio in experiment [5] was above 7.3.
As to `CC1(C)Oc2ccc(C#N)cc2C(N2N=CCCC2=O)[C@@H]1O` (stereo partly specified), the ED30 amounted to 0.148 mg/kg in experiment [1], 0.211 mg/kg in experiment [2] and 0.056 mg/kg in experiment [3]. Also, the “Max fall in blood pressure” value in experiment [4] amounted to 63 mmHg. Besides, in experiment [5], the Ratio came out at 2.6.
The like results for `CC1(C)C=C(n2ccccc2=O)c2cc(C#N)ccc2O1` [BIMAKALIM] were, in that order, 0.186 mg/kg, 0.01 mg/kg, 0.036 mg/kg, 142 mmHg and 5.2.
In the case of `CC1(C)Oc2ccc(C#N)cc2C(n2ncccc2=O)[C@@H]1O` (stereo partly specified), the ED30 in experiment [1] turned out to be 0.082 mg/kg; in experiment [2], 0.036 mg/kg; in experiment [3], 0.045 mg/kg. For the same molecule, in experiment [4], the “Max fall in blood pressure” value is given as 77 mmHg. For the same molecule, the Ratio in experiment [5] came to 1.8.
The like results for `CC1(C)Oc2ccc(C#N)cc2[C@H](N2CCCC2=O)[C@H]1O` [(-)-CROMAKALIM] were, in that order, 0.603 mg/kg, 0.11 mg/kg, 0.131 mg/kg, 78 mmHg and 4.6.
In experiment [2], `COC(=N)c1ccc2c(c1)C(N1CCCC1=O)[C@H](O)C(C)(C)O2` (stereo partly specified) gave an ED30 of 0.083 mg/kg. Also, in experiment [4], the “Max fall in blood pressure” value is on record as 76 mmHg.
As for `CC1(C)Oc2ccc(/N=C/c3ccc(C#N)cc3)cc2C(N2CCCC2=O)[C@@H]1O` (stereo partly specified), the “Max fall in blood pressure” value in experiment [8] was “Not significant”.
Still for that read-out and setting: with `CC1(C)Oc2ccc(/C=C/c3ccc(C#N)cc3)cc2[C@@H](n2ccccc2=O)[C@@H]1O` the entry was “Not significant”.
Same read-out and setting: for `CC1(C)Oc2ccc(C(N)=O)cc2[C@]2(n3ccccc3=O)O[C@H]12` the value was “Not significant”; for `CC1(C)C=C(n2cc(Br)cc(Br)c2=O)c2cc(C#N)ccc2O1`, “Not significant”.
As to `CC1(C)Oc2ccc(-c3nn[nH]n3)cc2C(N2CCCC2=O)[C@@H]1O` (stereo partly specified), in experiment [8], the “Max fall in blood pressure” value is “Not significant”.
Same read-out and setting: for `CC(=O)Nc1ccc(=O)n(C2=CC(C)(C)Oc3ccc(C#N)cc32)c1` the value was “Not significant”.
With `CC1(C)C=C(n2ccccc2=O)c2cc([N+](=O)[O-])ccc2O1`, the results for the ED30 in experiment [1], in experiment [2] and in experiment [3] were 0.102 mg/kg, 0.00083 mg/kg and 0.0007 mg/kg, respectively. Further, the “Max fall in blood pressure” value in experiment [4] amounted to 140 mmHg. For the same molecule, the Ratio in experiment [5] turned out to be 146.
On to `CC1(C)Oc2ccc(C#N)cc2[C@@H](n2cc(C(=O)O)ccc2=O)[C@@H]1O`, for which the “Max fall in blood pressure” value in experiment [8] was “Not significant”.
